According to paper PMC7511286 (European Journal of Drug Metabolism and Pharmacokinetics, 2020):

Assays:
Type in all cases: in vivo, human
[1] = MAD study: safety and tolerability; settings: for TEAE Hemoglobinuria: subjects having the event: based solely on a positive dip stick test
Procedure, shortened: (§1)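 Healthy males aged 18–55 took oral tablets. Treatment-emergent AEs were recorded by clinical evaluation. Vital signs (blood pressure, pulse), 12-lead and Holter ECG, physical examination, and urine and plasma laboratory tests were also assessed. AEs of special interest were hematuria and retroperitoneal colicky pain with suspected or confirmed nephrolithiasis. Subjects were hospitalized around dosing.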

[2] = SAD study: safety and tolerability
Procedure, shortened: as §1

[3] = Preliminary two-compartment population pharmacokinetic model on SAD and MAD data
Procedure, shortened: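 A two-compartment model with first-order absorption, inter-compartmental transfer and elimination was fitted to plasma concentrations. Data were fasted single-dose and multiple-dose only; fed and pre-dosing data were excluded and MAD outliers kept. Parameters were ka, V1/F, V2/F, CL/F and Q/F, with k10, k12 and k21 derived from clearance/volume. Values below LLOQ (0.1 μg/ml) were left-censored. No covariate testing.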

[4] = base model, inter-individual variability

## COc1cccc(-c2ccc(NC(=O)C3=C(C(=O)O)CCC3)c(F)c2)c1 [IMU-838, vidofludimus calcium]
[1]; 25 mg (initiation dose), n = 8
  TEAE Abdominal pain upper: number of events: 1
  TEAE Abdominal pain upper: subjects having the event: 1 (12.5) N (%)
  TEAE Atrioventricular block first degree: number of events: 1
  TEAE Atrioventricular block first degree: subjects having the event: 1 (12.5) N (%)
  TEAE Diarrhea: subjects having the event: 1 (12.5) N (%)
  TEAE Nasopharyngitis: subjects having the event: 1 (12.5) N (%)
  TEAEs Cardiac disorders Total: number of events: 1
  TEAEs Cardiac disorders Total: subjects having the event: 1 (12.5) N (%)
  TEAEs Gastrointestinal disorders Total: number of events: 2
  TEAEs Gastrointestinal disorders Total: subjects having the event: 1 (12.5) N (%)
  TEAEs Infections and infestations Total: number of events: 1
  TEAEs Infections and infestations Total: subjects having the event: 1 (12.5) N (%)
  TEAEs Total: number of events: 4
  TEAEs Total: subjects having the event: 3 (37.5) N (%)
[1]; 30 mg once daily
  number of drug-related TEAEs: 18
[1]; 30 mg, n = 12
  TEAE Abdominal pain: number of events: 1
  TEAE Abdominal pain: subjects having the event: 1 (8.3) N (%)
  TEAE Feces soft: number of events: 2
  TEAE Feces soft: subjects having the event: 2 (16.7) N (%)
  TEAE Flatulence: subjects having the event: 6 (50.0) N (%)
  TEAE Gamma–glutamyl transferase increased: number of events: 2
  TEAE Gamma–glutamyl transferase increased: subjects having the event: 1 (8.3) N (%)
  TEAE Headache: subjects having the event: 1 (8.3) N (%)
  TEAE Lipase increased: number of events: 1
  TEAE Lipase increased: subjects having the event: 1 (8.3) N (%)
  TEAE Musculoskeletal discomfort: number of events: 1
  TEAE Musculoskeletal discomfort: subjects having the event: 1 (8.3) N (%)
  TEAE Nausea: subjects having the event: 1 (8.3) N (%)
  TEAEs Gastrointestinal disorders Total: number of events: 14
  TEAEs Gastrointestinal disorders Total: subjects having the event: 7 (58.3) N (%)
  TEAEs Investigations Total: number of events: 3
  TEAEs Investigations Total: subjects having the event: 2 (16.7) N (%)
  TEAEs Musculoskeletal and connective tissue disorders Total: number of events: 1
  TEAEs Musculoskeletal and connective tissue disorders Total: subjects having the event: 1 (8.3) N (%)
  TEAEs Nervous system disorders Total: number of events: 1
  TEAEs Nervous system disorders Total: subjects having the event: 1 (8.3) N (%)
  TEAEs Renal and urinary disorders Total: number of events: 1
  TEAEs Renal and urinary disorders Total: subjects having the event: 1 (8.3) N (%)
  TEAEs Total: number of events: 20
  TEAEs Total: subjects having the event: 9 (75.0) N (%)
  TEAE Hemoglobinuria: subjects having the event: 1 (8.3) N (%)
[1]; 40 mg once daily
  number of drug-related TEAEs: 8
[1]; 40 mg, n = 12
  TEAE Arthropod bite: number of events: 1
  TEAE Arthropod bite: subjects having the event: 1 (8.3) N (%)
  TEAE Blood creatinine kinase increased: number of events: 1
  TEAE Blood creatinine kinase increased: subjects having the event: 1 (8.3) N (%)
  TEAE Fatigue: subjects having the event: 3 (25.0) N (%)
  TEAE Flatulence: subjects having the event: 1 (8.3) N (%)
  TEAE Headache: subjects having the event: 1 (8.3) N (%)
  TEAE Listless: subjects having the event: 1 (8.3) N (%)
  TEAE Sneezing: subjects having the event: 1 (8.3) N (%)
  TEAEs Gastrointestinal disorders Total: number of events: 1
  TEAEs Gastrointestinal disorders Total: subjects having the event: 1 (8.3) N (%)
  TEAEs General disorders and administration site conditions Total: number of events: 3
  TEAEs General disorders and administration site conditions Total: subjects having the event: 3 (25.0) N (%)
  TEAEs Injury, poisoning and procedural complications total: number of events: 1
  TEAEs Investigations Total: number of events: 1
  TEAEs Investigations Total: subjects having the event: 1 (8.3) N (%)
  TEAEs Nervous system disorders Total: number of events: 2
  TEAEs Nervous system disorders Total: subjects having the event: 1 (8.3) N (%)
  TEAEs Psychiatric disorders Total: number of events: 1
  TEAEs Psychiatric disorders Total: subjects having the event: 1 (8.3) N (%)
  TEAEs Renal and urinary disorders Total: number of events: 2
  TEAEs Renal and urinary disorders Total: subjects having the event: 2 (16.7) N (%)
  TEAEs Respiratory, thoracic and mediastinal disorders Total: number of events: 1
  TEAEs Total: number of events: 12
  TEAEs Total: subjects having the event: 6 (50.0) N (%)
  TEAE Hemoglobinuria: subjects having the event: 2 (16.7) N (%)
[1]; 50 mg once daily
  number of drug-related TEAEs: 16
[1]; 50 mg, n = 16
  TEAE Abdominal pain upper: number of events: 2
  TEAE Abdominal pain upper: subjects having the event: 1 (6.3) N (%)
  TEAE Dyspepsia: subjects having the event: 1 (6.3) N (%)
  TEAE Dysuria: subjects having the event: 1 (6.3) N (%)
  TEAE Epistaxis: subjects having the event: 1 (6.3) N (%)
  TEAE Flank pain: number of events: 1
  TEAE Flank pain: subjects having the event: 1 (6.3) N (%)
  TEAE Headache: subjects having the event: 3 (18.8) N (%)
  TEAE Hematuria: subjects having the event: 1 (6.3) N (%)
  TEAE Lipase increased: number of events: 1
  TEAE Lipase increased: subjects having the event: 1 (6.3) N (%)
  TEAE Nasopharyngitis: subjects having the event: 4 (25.0) N (%)
  TEAE Tenderness: subjects having the event: 1 (6.3) N (%)
  TEAEs Gastrointestinal disorders Total: number of events: 3
  TEAEs Gastrointestinal disorders Total: subjects having the event: 2 (12.5) N (%)
  TEAEs General disorders and administration site conditions Total: number of events: 1
  TEAEs General disorders and administration site conditions Total: subjects having the event: 1 (6.3) N (%)
  TEAEs Infections and infestations Total: number of events: 4
  TEAEs Infections and infestations Total: subjects having the event: 4 (25.0) N (%)
  TEAEs Investigations Total: number of events: 1
  TEAEs Investigations Total: subjects having the event: 1 (6.3) N (%)
  TEAEs Musculoskeletal and connective tissue disorders Total: number of events: 1
  TEAEs Musculoskeletal and connective tissue disorders Total: subjects having the event: 1 (6.3) N (%)
  TEAEs Nervous system disorders Total: number of events: 3
  TEAEs Nervous system disorders Total: subjects having the event: 3 (18.8) N (%)
  TEAEs Renal and urinary disorders Total: number of events: 8
  TEAEs Renal and urinary disorders Total: subjects having the event: 6 (37.5) N (%)
  TEAEs Respiratory, thoracic and mediastinal disorders Total: number of events: 1
  TEAEs Total: number of events: 22
  TEAEs Total: subjects having the event: 10 (62.5) N (%)
  TEAE Hemoglobinuria: subjects having the event: 5 (31.3) N (%)
[1]; 30–50 mg once daily over 14 consecutive days
  tolerability: well tolerated
[1]; single and multiple doses (SAD and MAD)
  deaths or serious AEs: no deaths or serious AEs
[1]; whole MAD study, 52 subjects including placebo
  overall number of drug-related TEAEs: 53
[1]; whole MAD study, 52 subjects including placebo, mild or moderate intensity
  overall number of TEAEs: 79
[2]; 10 mg fasted, n = 6
  TEAE Flatulence: subjects having the event: 1 (16.7) N (%)
  TEAE Headache: subjects having the event: 1 (16.7) N (%)
  TEAE Micturition urgency: number of events: 1
  TEAE Micturition urgency: subjects having the event: 1 (16.7) N (%)
  TEAE Viral upper respiratory tract infection: number of events: 2
  TEAE Viral upper respiratory tract infection: subjects having the event: 2 (33.3) N (%)
  TEAEs Total: number of events: 5
  TEAEs Total: subjects having the event: 3 (50.0) N (%)
[2]; 10 mg fed, n = 6
  TEAE Epistaxis: subjects having the event: 1 (16.7) N (%)
  TEAEs Total: number of events: 1
  TEAEs Total: subjects having the event: 1 (16.7) N (%)
[2]; 20 mg fasted, n = 6
  TEAE Headache: subjects having the event: 1 (16.7) N (%)
  TEAEs Total: number of events: 1
  TEAEs Total: subjects having the event: 1 (16.7) N (%)
[2]; 30 mg fasted, n = 6
  TEAE Opiates positive: number of events: 1
  TEAE Opiates positive: subjects having the event: 1 (16.7) N (%)
  TEAEs Total: number of events: 1
  TEAEs Total: subjects having the event: 1 (16.7) N (%)
[2]; 40 mg fasted, n = 5
  TEAE Rhinitis: subjects having the event: 1 (20.0) N (%)
  TEAEs Total: number of events: 1
  TEAEs Total: subjects having the event: 1 (20.0) N (%)
[2]; all single doses
  AEs of special interest (hematuria, retroperitoneal colicky pain): no AEs of special interest were observed
[2]; all single doses, 12 subjects
  total number of TEAEs: nine
[2]; single oral doses 10–40 mg
  tolerability: well tolerated
[3]; base model
  Correlation coefficient IIV CL/F and IIV V1/F: 0.387
  Exponential residual error: 41.6 %CV
  V1/F (volume in central compartment), population estimate: 2.98 L
  V2/F (volume in peripheral compartment), population estimate: 6.31 L
  ka (absorption rate), population estimate: 0.15 h⁻¹
[3]; base model, fasted SAD and MAD data without pre-dosing
  CL/F (apparent total clearance), population estimate: 4.47 mL/min
[3]; base model, derived, Eq. 2
  k12 (inter-compartmental rate constant): 0.124 h⁻¹
[3]; base model, derived, Eq. 3
  k21 (inter-compartmental rate constant): 0.0584 h⁻¹
[3]; [4]
  IIV on CL/F: 20.8 %CV
  IIV on V1/F: 49.4 %CV
[3]; human, plasma, oral
  half-life: 2.76 h
[3]; male, human, plasma, oral
  half-life: 33.1 h
  k el: 2.5e-05 s⁻¹
